By EC50 is commonly meant the concentration giving half of the maximal effect. One may read the Ki as a measure of affinity in units of concentration, obtained from inhibition or displacement.

The source made the active and inactive calls. The calls are words filed in the database; no cut-off is given here.

In data set [1] the target is T1, Transient receptor potential cation channel subfamily V member 1 (Rattus norvegicus, UniProt O35433). Briefly: Agonist activity at rat TRPV1 receptor expressed in CHO cells assessed as calcium uptake. Type of data set: functional, cell-based.
T1 sequence (O35433 whole entry): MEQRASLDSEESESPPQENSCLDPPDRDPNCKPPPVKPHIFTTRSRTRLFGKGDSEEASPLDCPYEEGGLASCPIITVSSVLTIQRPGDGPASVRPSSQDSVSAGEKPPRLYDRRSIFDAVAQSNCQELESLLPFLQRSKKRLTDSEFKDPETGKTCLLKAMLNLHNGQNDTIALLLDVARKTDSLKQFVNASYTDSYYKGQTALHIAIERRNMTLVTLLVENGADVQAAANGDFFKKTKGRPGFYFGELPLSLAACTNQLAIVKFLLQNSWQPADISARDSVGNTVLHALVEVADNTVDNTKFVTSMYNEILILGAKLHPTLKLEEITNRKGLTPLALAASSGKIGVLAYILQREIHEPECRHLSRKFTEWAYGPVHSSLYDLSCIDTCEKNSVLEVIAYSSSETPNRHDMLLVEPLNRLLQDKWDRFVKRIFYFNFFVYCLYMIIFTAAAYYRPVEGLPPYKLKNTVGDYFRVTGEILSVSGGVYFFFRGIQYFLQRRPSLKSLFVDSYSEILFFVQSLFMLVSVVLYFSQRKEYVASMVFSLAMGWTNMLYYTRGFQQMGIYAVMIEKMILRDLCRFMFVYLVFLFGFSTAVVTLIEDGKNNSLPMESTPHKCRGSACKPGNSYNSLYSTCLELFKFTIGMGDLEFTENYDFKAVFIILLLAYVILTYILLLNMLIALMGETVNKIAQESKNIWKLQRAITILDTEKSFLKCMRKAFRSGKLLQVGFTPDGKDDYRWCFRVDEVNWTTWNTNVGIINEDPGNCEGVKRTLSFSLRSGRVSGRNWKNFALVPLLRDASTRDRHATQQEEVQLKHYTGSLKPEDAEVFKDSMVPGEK
In data set [2] the target is T1, Transient receptor potential cation channel subfamily V member 1. Briefly: Displacement of [3H]RTX form rat TRPV1 receptor expressed in CHO/VR1 cell system. The class given is cell-based. For orientation: Loss of bound radioactivity is the signal in a displacement assay; it reports binding, not function.
Data set [3] is described as follows: Metabolic stability in Sprague-Dawley rat plasma at 10 ug/mL after 240 mins by HPLC. Conditions: read-out: Stability. The class given is ADME, cell-free. A digest of the protocol:
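Compound added to pre-warmed rat plasma to a final 10 μg/mL and incubated 240 min. Stopped with methanol at 0 and 240 min and quantified by LC-MS. Expressed as percent of initial concentration remaining.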

Data set [4] in a line: Metabolic stability in Sprague-Dawley rat liver microsomes at 10 ug/mL after 60 mins by HPLC. The class given is ADME, Microsome. Conditions: read-out: Stability. For orientation: Liver microsomes are a subcellular fraction often used to study metabolism.
The target of data set [5] is Transient receptor potential cation channel subfamily V member 1 (Rattus norvegicus) (UniProt O35433). The data set can be described thus: Activity at rat TRPV1 receptor expressed in CHO cells assessed as changes in intracellular calcium levels at 75 pM by calcium imaging. The class given is cell-based. For orientation: Calcium flux is commonly read through the fluorescence of an indicator in the cells.
Transient receptor potential cation channel subfamily V member 1 (Rattus norvegicus), sequence (O35433 whole entry): as above

The target is the same in data set [6]. The data set can be described thus: Agonist activity at rat TRPV1 receptor expressed in CHO cells assessed as calcium uptake relative to capsaicin. Type of data set: functional, cell-based.

With `C=C(C)[C@@]12C[C@@H](C)[C@@]34OC(Cc5ccccc5)(O[C@@H]1[C@@H]3C=C(COC(=O)Cc1c(F)cccc1F)C[C@]1(O)C(=O)C(C)=C[C@@H]41)O2`, the half-maximal effective concentration (EC50) in data set [1] turned out to be 11.3 nM. Also, in data set [2], the Ki was determined as 2.69 nM.

`C=C(C)[C@@]12C[C@@H](C)[C@@]34OC(Cc5ccccc5)(O[C@@H]1[C@@H]3C=C(COC(=O)Cc1ccc(NS(C)(=O)=O)c(OC)c1)C[C@]1(O)C(=O)C(C)=C[C@@H]41)O2`: the EC50 in data set [1] came to 0.106 nM. In addition, the remaining at 4 h, 10 ug/mL in data set [3] worked out at 90.8%. The remaining at 1 h, 10 ug/mL in data set [4] was 81.4%. In data set [2], this molecule yielded a Ki of 0.228 nM.

For the molecule `C=C(C)[C@@]12C[C@@H](C)[C@@]34OC(Cc5ccccc5)(O[C@@H]1[C@@H]3C=C(COC(=O)Cc1cccc(F)c1)C[C@]1(O)C(=O)C(C)=C[C@@H]41)O2`, in data set [1], the EC50 is 1.92 nM. In data set [2], this molecule came in with a Ki of 2.4 nM.

With `C=C(C)[C@@]12C[C@@H](C)[C@@]34OC(Cc5ccccc5)(O[C@@H]1[C@@H]3C=C(COC(=O)Cc1cc(F)ccc1F)C[C@]1(O)C(=O)C(C)=C[C@@H]41)O2`, the EC50 in data set [1] was 4.21 nM. This molecule also showed a Ki in data set [2] of 0.4 nM.

Regarding `C=C(C)[C@@]12C[C@@H](C)[C@@]34OC(Cc5ccccc5)(O[C@@H]1[C@@H]3C=C(COC(=O)Cc1ccc(NS(C)(=O)=O)c(F)c1)C[C@]1(O)C(=O)C(C)=C[C@@H]41)O2`, in data set [1], the EC50 is 2.45 nM. This molecule had a Ki in data set [2] of 0.84 nM.

Consider `C=C(C)[C@]12C[C@@H](C)[C@@]34O[C@](Cc5ccccc5)(O[C@@H]1[C@@H]3C=C(COC(=O)Cc1ccc(O)c(OC)c1)C[C@]1(O)C(=O)C(C)=C[C@@H]41)O2` [RESINIFERATOXIN], for which, in data set [5], the outcome was Active. In addition, the EC50 in data set [1] came to 0.27 nM. Further, in data set [3], the remaining at 4 h, 10 ug/mL is 71.7%. In addition, in data set [4], the remaining at 1 h, 10 ug/mL was 57.6%. The molecule further yielded a Ki in data set [2] of 0.0426 nM.

Consider `C=C(C)[C@@]12C[C@@H](C)[C@@]34OC(Cc5ccccc5)(O[C@@H]1[C@@H]3C=C(COC(=O)Cc1ccc(NS(C)(=O)=O)cc1)C[C@]1(O)C(=O)C(C)=C[C@@H]41)O2`, for which the EC50 in data set [1] amounted to 1.78 nM. The affinity in data set [2] corresponds to a Ki of 6.81 nM.

Take `C=C(C)[C@@]12C[C@@H](C)[C@@]34OC(Cc5ccccc5)(O[C@@H]1[C@@H]3C=C(CNC(=O)Cc1ccc(NS(C)(=O)=O)cc1)C[C@]1(O)C(=O)C(C)=C[C@@H]41)O2`: in data set [1], the EC50 came out at 375 nM. Moreover, the Ki in data set [2] stood at 320 nM.

Turning to `C=C(C)[C@@]12C[C@@H](C)[C@@]34OC(Cc5ccccc5)(O[C@@H]1[C@@H]3C=C(COC(=O)Cc1cccc(F)c1F)C[C@]1(O)C(=O)C(C)=C[C@@H]41)O2`, the EC50 in data set [1] stood at 9.1 nM. In data set [2], this molecule showed a Ki of 3.53 nM.

Turning to `C=C(C)[C@@]12C[C@@H](C)[C@@]34OC(Cc5ccccc5)(O[C@@H]1[C@@H]3C=C(COC(=O)Cc1ccc(F)cc1)C[C@]1(O)C(=O)C(C)=C[C@@H]41)O2`, the EC50 in data set [1] was 3.88 nM. In data set [2], this molecule returned a Ki of 3.1 nM.

With `C=C(C)[C@@]12C[C@@H](C)[C@@]34OC(Cc5ccccc5)(O[C@@H]1[C@@H]3C=C(COC(=O)Cc1cc(F)cc(F)c1)C[C@]1(O)C(=O)C(C)=C[C@@H]41)O2`, the EC50 in data set [1] worked out at 59 nM. In data set [2], this molecule displayed an inhibition constant Ki of 8.3 nM.

For the molecule `C=C(C)[C@@]12C[C@@H](C)[C@@]34OC(Cc5ccccc5)(O[C@@H]1[C@@H]3C=C(COC(=O)Cc1c(F)c(F)c(F)c(F)c1F)C[C@]1(O)C(=O)C(C)=C[C@@H]41)O2`, the Activity in data set [6] came to 23%. Besides, the Ki in data set [2] stood at 135 nM.

Take `C=C(C)[C@@]12C[C@@H](C)[C@@]34OC(Cc5ccccc5)(O[C@@H]1[C@@H]3C=C(COC(=O)Cc1ccc(F)c(F)c1)C[C@]1(O)C(=O)C(C)=C[C@@H]41)O2`: the concentration for a half-maximal effect (EC50) in data set [1] was 5.5 nM. The Ki in data set [2] came out at 0.98 nM.

For `C=C(C)[C@@]12C[C@@H](C)[C@@]34OC(Cc5ccccc5)(O[C@@H]1[C@@H]3C=C(COC(=O)Cc1ccc(F)cc1F)C[C@]1(O)C(=O)C(C)=C[C@@H]41)O2`, the EC50 in data set [1] is 1.8 nM. Further, the remaining at 4 h, 10 ug/mL in data set [3] turned out to be 88.3%. Also, the remaining at 1 h, 10 ug/mL in data set [4] amounted to 57.9%. In data set [2], this molecule registered a Ki of 0.89 nM.

Take `C=C(C)[C@@]12C[C@@H](C)[C@@]34OC(Cc5ccccc5)(O[C@@H]1[C@@H]3C=C(COC(=O)Cc1ccccc1F)C[C@]1(O)C(=O)C(C)=C[C@@H]41)O2`: the EC50 in data set [1] turned out to be 4.65 nM.

The record behind these values is ChEMBL document CHEMBL1140894, “Non-vanillyl resiniferatoxin analogues as potent and metabolically stable transient receptor potential vanilloid 1 agonists” (Bioorg Med Chem, 2009).
